Experimental data taken from ChEMBL document CHEMBL1255516, “Identification of a new biaryl scaffold generating potent renin inhibitors” (Bioorg Med Chem Lett, 2010).
pIC50: −log10 of the molar value.

Columns and labels:
[1] = Half life in Sprague-Dawley rat at 4 mg/kg, iv; format: ADME, organism-based; parameters: dose 4 mg/kg, route intravenous; conditions: in vivo
Summary of the method: (§1)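 Sprague–Dawley rats dosed iv at 4 mpk as the HCl salt in 60% PEG 200/water, 1 ml/kg.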

Rattus norvegicus = experiment: AUC in Sprague-Dawley rat at 30 mg/kg, po; conditions: in vivo
[2] = Volume of distribution at steady state in Sprague-Dawley rat at 4 mg/kg, iv; format: ADME, organism-based; parameters: dose 4 mg/kg, route intravenous; conditions: in vivo, read-out: Vdss; summary of the method: as §1
Renin [3] = molecular target: T1, Renin (Homo sapiens, UniProt P00797); experiment: Inhibition of human recombinant renin in plasma
T1 sequence (P00797 whole entry): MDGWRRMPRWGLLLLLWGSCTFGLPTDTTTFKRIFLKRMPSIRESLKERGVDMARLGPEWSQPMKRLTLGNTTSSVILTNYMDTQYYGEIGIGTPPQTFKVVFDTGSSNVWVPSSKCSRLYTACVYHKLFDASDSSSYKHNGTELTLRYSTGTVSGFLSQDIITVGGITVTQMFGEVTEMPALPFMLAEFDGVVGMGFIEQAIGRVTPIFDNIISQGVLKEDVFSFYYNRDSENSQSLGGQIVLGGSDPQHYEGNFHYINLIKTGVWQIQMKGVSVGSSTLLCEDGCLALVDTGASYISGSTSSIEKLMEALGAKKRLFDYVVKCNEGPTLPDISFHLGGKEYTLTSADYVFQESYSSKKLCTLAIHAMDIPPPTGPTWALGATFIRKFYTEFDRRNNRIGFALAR
Summary of the method: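 Pooled frozen human citrate plasma supplemented with recombinant human renin (150 pg/ml final). Inhibitor in DMSO at various concentrations added to a 7:1 mix of plasma and trapping anti-angiotensin I antibody (final antiserum 1:50,000) in Tris/EDTA, pH 7.2.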

Renin [4] = molecular target: T1, Renin; experiment: Inhibition of human recombinant renin in phosphate buffer
Summary of the method: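 Recombinant human renin in PBS with 1 mM EDTA, 0.1% BSA, pH 7.4, premixed at 4 °C with human tetradecapeptide(1–14) substrate (stock 5 μM in 10 mM HCl) and hydroxyquinoline sulfate (stock 30 mM). Compounds diluted in DMSO were added, then incubated 3 h at 37 °C. Angiotensin I accumulation was measured; IC50 from % inhibition curve fit, mean of at least two experiments.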

[5] = Oral bioavailability in Sprague-Dawley rat at 30 mg/kg; format: ADME, organism-based; conditions: in vivo
Summary of the method: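 Sprague–Dawley rats dosed orally at 30 mpk as the HCl salt in 0.5% methocel, 5 ml/kg; iv reference dose 4 mpk in 60% PEG 200/water, 1 ml/kg.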

[6] = AUC in Sprague-Dawley rat at 30 mg/kg, po; conditions: Sprague-Dawley, plasma
[7] = Clearance in Sprague-Dawley rat at 4 mg/kg, iv; format: ADME, organism-based; parameters: dose 4 mg/kg, route intravenous; conditions: in vivo; summary of the method: as §1

**Q.** Which results are given for `COCCCc1ccc(Cl)c(CN(C(=O)[C@@H](CN)Cc2ccc(OCCOc3c(Cl)cc(C)cc3Cl)cc2)C2CC2)c1`?
**A.** half-life [1]: 6 h; AUC (Rattus norvegicus): 8.3 µM·h; Vd [2]: 12 L/kg

**Q.** With `COC(=O)CCc1ccccc1-c1ccc(C(CN)Cc2ccc(OCCOc3c(Cl)cc(C)cc3Cl)cc2)c(C)c1` (stereo not drawn) as the compound, how does the pIC50 (Renin [3]) read?
**A.** 6.85

**Q.** What about the pIC50 (Renin [4]) of the same compound?
**A.** 10.05

**Q.** With `Cc1cc(Cl)c(OCCOc2ccc(CC(CN)c3ccc(-c4ccccc4CCC(=O)N(C)C)cc3C)cc2)c(Cl)c1` (stereo not drawn) as the compound, how does the pIC50 (Renin [3]) read?
**A.** 5.95

**Q.** With `Cc1cc(Cl)c(OCCOc2ccc(CC(CN)c3ccc(-c4ccccc4CCOC(N)=O)cc3C)cc2)c(Cl)c1` (stereo not drawn) as the compound, how does the pIC50 (Renin [3]) read?
**A.** 6.99

**Q.** And the pIC50 (Renin [4])?
**A.** 8.99

**Q.** Which bioavailability [5] does the source give for `CC(=O)NCCc1ccccc1-c1ccc(C(CN)Cc2ccc(OCCOc3c(Cl)cc(C)cc3Cl)cc2)c(C)c1` (stereo not drawn) here?
**A.** 23%

**Q.** What about the half-life [1] of the same compound?
**A.** 7 h

**Q.** What about the AUC [6] of the same compound?
**A.** 5.5 µM·h

**Q.** And the Vd [2]?
**A.** 9 L/kg

**Q.** And the pIC50 (Renin [4])?
**A.** 10.40

**Q.** What about the clearance [7] of the same compound?
**A.** 34 mL/min/kg

**Q.** Which results are given for `CC(=O)NCCCc1ccccc1-c1ccc(C(CN)Cc2ccc(OCCOc3c(Cl)cc(C)cc3Cl)cc2)c(C)c1` (stereo not drawn)?
**A.** pIC50 (Renin [3]): 6.88; pIC50 (Renin [4]): 9.01

**Q.** With `Cc1cc(Cl)c(OCCOc2ccc(CC(CN)c3ccc(-c4ccccc4Cl)cc3Cl)cc2)c(Cl)c1` (stereo not drawn) as the compound, how does the pIC50 (Renin [4]) read?
**A.** 9.28

**Q.** With `COCCCc1ccccc1-c1ccc(C(CN)Cc2ccc(OCCOc3c(Cl)cc(C)cc3Cl)cc2)c(C)c1` (stereo not drawn) as the compound, how does the pIC50 (Renin [4]) read?
**A.** 9.36

**Q.** With `COC(=O)Cc1ccccc1-c1ccc(C(CN)Cc2ccc(OCCOc3c(Cl)cc(C)cc3Cl)cc2)c(C)c1` (stereo not drawn) as the compound, how does the pIC50 (Renin [3]) read?
**A.** 6.27

**Q.** And the pIC50 (Renin [4])?
**A.** 7.89

**Q.** Which results are given for `CC(=O)NCc1ccccc1-c1ccc(C(CN)Cc2ccc(OCCOc3c(Cl)cc(C)cc3Cl)cc2)c(C)c1` (stereo not drawn)?
**A.** pIC50 (Renin [3]): 6.86; pIC50 (Renin [4]): 8.68

**Q.** With `Cc1cc(Cl)c(OCCOc2ccc(CC(CN)c3ccc(-c4cnc5cnccn45)cc3C)cc2)c(Cl)c1` (stereo not drawn) as the compound, how does the pIC50 (Renin [3]) read?
**A.** 6.38

**Q.** What about the pIC50 (Renin [4]) of the same compound?
**A.** 8.41

**Q.** Which results are given for `Cc1cc(Cl)c(OCCOc2ccc(CC(CN)c3ccc(-c4ccnc(N)c4)cc3C)cc2)c(Cl)c1` (stereo not drawn)?
**A.** pIC50 (Renin [3]): 6.64; pIC50 (Renin [4]): 8.77

**Q.** Which results are given for `Cc1cc(Cl)c(OCCOc2ccc(CC(CN)c3ccc(-c4cncnc4)cc3C)cc2)c(Cl)c1` (stereo not drawn)?
**A.** pIC50 (Renin [3]): 6.21; pIC50 (Renin [4]): 8.31
